According to ChEMBL document CHEMBL3259701, “Siderophore receptor-mediated uptake of lactivicin analogues in gram-negative bacteria” (J Med Chem, 2014):
≈ marks a conversion by molar mass, not a printed value.

Experiments:
Pseudomonas aeruginosa [1] = assay: Antibacterial activity against Pseudomonas aeruginosa PAO1 harboring siderophore receptor piuA and pirA double mutant in Mueller-Hinton broth medium by CLSI broth microdilution method; type: functional
Procedure, shortened: (§1)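 MIC by CLSI broth microdilution in standard Mueller Hinton broth. Tested against wild-type P. aeruginosa PAO1 and an isogenic panel lacking one or more siderophore receptors.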

Pseudomonas aeruginosa [2] = assay: Antibacterial activity against Pseudomonas aeruginosa PAO1 harboring siderophore receptor pirA and pfeA double mutant in Mueller-Hinton broth medium by CLSI broth microdilution method; type: functional; procedure, shortened: as §1
Pseudomonas aeruginosa [3] = assay: Antibacterial activity against Pseudomonas aeruginosa PAO1 in medium containing low-Fe by CLSI broth microdilution method; type: functional
Procedure, shortened: (§2)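 MIC by CLSI broth microdilution in a modified Mueller Hinton broth depleted of iron to mimic the low-iron in vivo environment. Tested against PAO1 and isogenic strains lacking one or more siderophore receptors.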

Pseudomonas aeruginosa [4] = assay: Antibacterial activity against Pseudomonas aeruginosa PAO1 harboring siderophore receptor piuA mutant in medium containing low-Fe by CLSI broth microdilution method; type: functional; procedure, shortened: as §2
Pseudomonas aeruginosa [5] = assay: Antibacterial activity against Pseudomonas aeruginosa PAO1 harboring siderophore receptor piuA and pirA double mutant in medium containing low-Fe by CLSI broth microdilution method; type: functional; procedure, shortened: as §2
Pseudomonas aeruginosa [6] = assay: Ratio of MIC for Pseudomonas aeruginosa PAO1 harboring siderophore receptor pirA mutant to MIC for wild type Pseudomonas aeruginosa PAO1 in medium containing low-Fe by CLSI broth microdilution method; type: functional
Procedure, shortened: (§3)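 Ratio of strain MIC to PAO1 MIC. Both MICs were obtained by CLSI broth microdilution in iron-depleted modified Mueller Hinton broth. A shift greater than 4× versus the parent was read as the deleted receptor(s) taking part in uptake.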

Pseudomonas aeruginosa [7] = assay: Ratio of MIC for Pseudomonas aeruginosa PAO1 harboring siderophore receptor fpvA mutant to MIC for wild type Pseudomonas aeruginosa PAO1 in medium containing low-Fe by CLSI broth microdilution method; type: functional; procedure, shortened: as §3
Pseudomonas aeruginosa [8] = assay: Ratio of MIC for Pseudomonas aeruginosa PAO1 harboring siderophore receptor fptA mutant to MIC for wild type Pseudomonas aeruginosa PAO1 in medium containing low-Fe by CLSI broth microdilution method; type: functional; procedure, shortened: as §3
Pseudomonas aeruginosa [9] = assay: Ratio of MIC for Pseudomonas aeruginosa PAO1 harboring siderophore receptor piuA and fpvA double mutant to MIC for wild type Pseudomonas aeruginosa PAO1 in medium containing low-Fe by CLSI broth microdilution method; type: functional
Procedure, shortened: (§4)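 CLSI broth microdilution MICs in a modified Mueller-Hinton broth depleted of iron to mimic low in vivo iron. Tested against wild-type PAO1 and isogenic siderophore receptor knockout strains. Reported as the knockout-strain MIC divided by the PAO1 MIC in the same iron-depleted medium.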

Pseudomonas aeruginosa [10] = assay: Ratio of MIC for Pseudomonas aeruginosa PAO1 harboring siderophore receptor piuA and fptA double mutant to MIC for wild type Pseudomonas aeruginosa PAO1 in medium containing low-Fe by CLSI broth microdilution method; type: functional; procedure, shortened: as §4
Pseudomonas aeruginosa [11] = assay: Ratio of MIC for Pseudomonas aeruginosa PAO1 harboring siderophore receptor pirA and pfeA double mutant to MIC for wild type Pseudomonas aeruginosa PAO1 in medium containing low-Fe by CLSI broth microdilution method; type: functional; procedure, shortened: as §3
Pseudomonas aeruginosa [12] = assay: Ratio of MIC for Pseudomonas aeruginosa PAO1 harboring siderophore receptor piuA, pfeA and pirA mutant to MIC for wild type Pseudomonas aeruginosa PAO1 in medium containing low-Fe by CLSI broth microdilution method; type: functional; procedure, shortened: as §4
Pseudomonas aeruginosa [13] = assay: Ratio of MIC for Pseudomonas aeruginosa PAO1 harboring siderophore receptor piuA mutant in MHB medium to MIC for Pseudomonas aeruginosa PAO1 harboring siderophore receptor piuA mutant in medium containing low-Fe by CLSI broth microdilution method; type: functional
Pseudomonas aeruginosa [14] = assay: Ratio of MIC for Pseudomonas aeruginosa PAO1 harboring siderophore receptor piuA and pfeA double mutant in MHB medium to MIC for Pseudomonas aeruginosa PAO1 harboring siderophore receptor piuA and pfeA double mutant in medium containing low-Fe by CLSI broth microdilution method; type: functional
Pseudomonas aeruginosa [15] = assay: Ratio of MIC for Pseudomonas aeruginosa PAO1 harboring siderophore receptor piuA, pfeA and pirA mutant in MHB medium to MIC for harboring siderophore receptor piuA, pfeA and pirA mutant in medium containing low-Fe by CLSI broth microdilution method; type: functional
Pseudomonas aeruginosa [16] = assay: Antibacterial activity against Pseudomonas aeruginosa PAO1 harboring siderophore receptor piuA mutant in medium containing aztreonam and low-Fe by CLSI broth microdilution method; type: functional
Pseudomonas aeruginosa [17] = assay: Antibacterial activity against Pseudomonas aeruginosa PAO1 harboring siderophore receptor fpvA mutant in medium containing aztreonam and low-Fe by CLSI broth microdilution method; type: functional
Pseudomonas aeruginosa [18] = assay: Antibacterial activity against Pseudomonas aeruginosa PAO1 harboring siderophore receptor fptA mutant in medium containing aztreonam and low-Fe by CLSI broth microdilution method; type: functional
Pseudomonas aeruginosa [19] = assay: Antibacterial activity against Pseudomonas aeruginosa PAO1 harboring siderophore receptor pfeA mutant in medium containing aztreonam and low-Fe by CLSI broth microdilution method; type: functional
Pseudomonas aeruginosa [20] = assay: Antibacterial activity against Pseudomonas aeruginosa PAO1 harboring siderophore receptor piuA and pirA double mutant in medium containing aztreonam and low-Fe by CLSI broth microdilution method; type: functional
Pseudomonas aeruginosa [21] = assay: Ratio of MIC for Pseudomonas aeruginosa PAO1 harboring siderophore receptor pfeA mutant to MIC for wild type Pseudomonas aeruginosa PAO1 in medium containing aztreonam and low-Fe by CLSI broth microdilution method; type: functional
Pseudomonas aeruginosa [22] = assay: Ratio of MIC for Pseudomonas aeruginosa PAO1 harboring siderophore receptor piuA and fpvA double mutant to MIC for wild type Pseudomonas aeruginosa PAO1 in medium containing aztreonam and low-Fe by CLSI broth microdilution method; type: functional
Pseudomonas aeruginosa [23] = assay: Ratio of MIC for Pseudomonas aeruginosa PAO1 harboring siderophore receptor piuA and pfeA double mutant to MIC for wild type Pseudomonas aeruginosa PAO1 in medium containing aztreonam and low-Fe by CLSI broth microdilution method; type: functional
Pseudomonas aeruginosa [24] = assay: Ratio of MIC for Pseudomonas aeruginosa PAO1 harboring siderophore receptor pirA and pfeA double mutant to MIC for wild type Pseudomonas aeruginosa PAO1 in medium containing aztreonam and low-Fe by CLSI broth microdilution method; type: functional
Escherichia coli [25] = assay: Antibacterial activity against Escherichia coli DH5alpha harboring pUCP26 empty vector by CLSI broth microdilution method; type: functional; conditions: DH5[alpha]
Escherichia coli [26] = assay: Antibacterial activity against Escherichia coli DH5alpha expressing beta-lactamase SHV-5 by CLSI broth microdilution method; type: functional; conditions: DH5[alpha]
Escherichia coli [27] = assay: Antibacterial activity against Escherichia coli DH5alpha expressing beta-lactamase SHV-12 by CLSI broth microdilution method; type: functional; conditions: DH5[alpha]
Escherichia coli [28] = assay: Antibacterial activity against Escherichia coli DH5alpha expressing beta-lactamase VIM-2 by CLSI broth microdilution method; type: functional; conditions: DH5[alpha]
Escherichia coli [29] = assay: Antibacterial activity against Escherichia coli DH5alpha expressing beta-lactamase NDM-1 by CLSI broth microdilution method; type: functional; conditions: DH5[alpha]
Pseudomonas aeruginosa [30] = assay: Antibacterial activity against Pseudomonas aeruginosa PAO1 by CLSI broth microdilution method; type: functional
Acinetobacter baumannii = assay: Antibacterial activity against Acinetobacter baumannii AB-3167 by CLSI broth microdilution method; type: functional
[31] = target: Penicillin-binding protein 1A (Pseudomonas aeruginosa PAO1, UniProt Q07806); assay: Displacement of fluorescent Bocillin FL from N-terminal His tagged Pseudomonas aeruginosa PAO1 PBP1a (residues 36 to 822) expressed in Escherichia coli BL21 (Gold cells)
Chain of Penicillin-binding protein 1A (Q07806 whole entry, the tested form may be a part): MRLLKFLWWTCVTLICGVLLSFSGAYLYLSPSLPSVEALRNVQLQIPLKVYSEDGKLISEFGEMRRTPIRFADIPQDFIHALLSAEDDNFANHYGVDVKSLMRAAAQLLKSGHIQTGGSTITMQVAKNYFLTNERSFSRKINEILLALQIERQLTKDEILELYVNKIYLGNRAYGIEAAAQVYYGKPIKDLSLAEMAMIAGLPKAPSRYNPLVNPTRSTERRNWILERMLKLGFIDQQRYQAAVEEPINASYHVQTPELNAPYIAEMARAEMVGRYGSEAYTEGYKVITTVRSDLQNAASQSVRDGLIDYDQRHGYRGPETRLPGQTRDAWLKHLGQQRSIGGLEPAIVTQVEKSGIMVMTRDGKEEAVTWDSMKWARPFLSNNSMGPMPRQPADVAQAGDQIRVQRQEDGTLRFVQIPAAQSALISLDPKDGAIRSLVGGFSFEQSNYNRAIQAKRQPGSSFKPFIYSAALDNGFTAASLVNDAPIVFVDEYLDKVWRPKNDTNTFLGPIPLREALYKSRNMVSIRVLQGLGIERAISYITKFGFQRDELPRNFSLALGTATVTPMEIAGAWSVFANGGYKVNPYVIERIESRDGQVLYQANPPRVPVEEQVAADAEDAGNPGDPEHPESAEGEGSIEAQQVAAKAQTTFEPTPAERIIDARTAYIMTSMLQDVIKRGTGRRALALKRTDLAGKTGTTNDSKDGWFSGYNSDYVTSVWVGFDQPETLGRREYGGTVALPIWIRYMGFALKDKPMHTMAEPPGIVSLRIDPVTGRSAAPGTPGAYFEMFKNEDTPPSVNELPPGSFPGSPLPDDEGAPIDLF

[32] = Displacement of fluorescent Bocillin FL from Pseudomonas aeruginosa PBP1b
Pseudomonas aeruginosa [33] = assay: Antibacterial activity against Pseudomonas aeruginosa PAO1 harboring siderophore receptor pfeA mutant in Mueller-Hinton broth medium by CLSI broth microdilution method; type: functional; procedure, shortened: as §1

SMILES: CC(C)(O/N=C(\C(=O)N[C@H]1CON(C2(C(=O)O)C[C@H](N3C(=O)c4cc(O)c(O)cc4C3=O)C(=O)O2)C1=O)c1csc(N)n1)C(=O)O (some centres undefined)
- MIC (Pseudomonas aeruginosa [1]): 16 µg/mL (≈ 24.1 µM)
- MIC (Pseudomonas aeruginosa [2]): 0.5 µg/mL (≈ 0.755 µM)
- MIC (Pseudomonas aeruginosa [3]): ≤ 0.03 µg/mL
- MIC (Pseudomonas aeruginosa [4]): 0.125 µg/mL (≈ 0.189 µM)
- MIC (Pseudomonas aeruginosa [5]): 0.25 µg/mL (≈ 0.377 µM)
- Ratio (Pseudomonas aeruginosa [6]): 1
- Ratio (Pseudomonas aeruginosa [7]): 1
- Ratio (Pseudomonas aeruginosa [8]): >=2
- Ratio (Pseudomonas aeruginosa [9]): >=8
- Ratio (Pseudomonas aeruginosa [10]): >=16
- Ratio (Pseudomonas aeruginosa [11]): 1
- Ratio (Pseudomonas aeruginosa [12]): >=8
- Ratio (Pseudomonas aeruginosa [13]): 64
- Ratio (Pseudomonas aeruginosa [14]): 64
- Ratio (Pseudomonas aeruginosa [15]): 64
- MIC (Pseudomonas aeruginosa [16]): 4 µg/mL (≈ 6.04 µM)
- MIC (Pseudomonas aeruginosa [17]): 2 µg/mL (≈ 3.02 µM)
- MIC (Pseudomonas aeruginosa [18]): 4 µg/mL (≈ 6.04 µM)
- MIC (Pseudomonas aeruginosa [19]): 4 µg/mL (≈ 6.04 µM)
- MIC (Pseudomonas aeruginosa [20]): 4 µg/mL (≈ 6.04 µM)
- Ratio (Pseudomonas aeruginosa [21]): 1
- Ratio (Pseudomonas aeruginosa [22]): 1
- Ratio (Pseudomonas aeruginosa [23]): 1
- Ratio (Pseudomonas aeruginosa [24]): 1
- MIC (Escherichia coli [25]): 0.03 µg/mL (≈ 0.0453 µM)
- MIC (Escherichia coli [26]): 0.03 µg/mL (≈ 0.0453 µM)
- MIC (Escherichia coli [27]): 0.015 µg/mL (≈ 0.0226 µM)
- MIC (Escherichia coli [28]): 0.015 µg/mL (≈ 0.0226 µM)
- MIC (Escherichia coli [29]): 0.03 µg/mL (≈ 0.0453 µM)
- MIC (Pseudomonas aeruginosa [30]): 0.5 µg/mL (≈ 0.755 µM)
- MIC (Acinetobacter baumannii): 0.06 µg/mL (≈ 0.0906 µM)
- IC50 [31]: 30 nM
- IC50 [32]: 270 nM
- MIC (Pseudomonas aeruginosa [33]): 0.5 µg/mL (≈ 0.755 µM)
